# Activity calls are given as the source filed them. The rule behind the calls is not given here.
# Assays:
# [1] = target: Receptor tyrosine-protein kinase erbB-2 (Homo sapiens) (UniProt P04626); assay: Inhibition of ERBB2 (unknown origin) transfected in mouse Ba/F3 cells at 1 uM after 24 hrs; assay type: cell-based; conditions: BaF3
# Method in brief: (§1)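 Kinase specificity panel: each Ba/F3 line transformed with one of 24 tyrosine kinases depends on that kinase to grow. Cells were given compound at 1 or 5 µM for 24 h, with DMSO as comparator. Percentage growth was read by ATP-lite luminescence and reported as mean ± SEM.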
# [2] = target: Ephrin type-A receptor 7 (Homo sapiens) (UniProt Q15375); assay: Inhibition of EPHA7 (unknown origin) transfected in mouse Ba/F3 cells at 1 uM after 24 hrs; assay type: cell-based; conditions: BaF3; method in brief: as §1
# Ephrin type-A receptor 7 (Homo sapiens), sequence (Q15375 28-998 limits assumed): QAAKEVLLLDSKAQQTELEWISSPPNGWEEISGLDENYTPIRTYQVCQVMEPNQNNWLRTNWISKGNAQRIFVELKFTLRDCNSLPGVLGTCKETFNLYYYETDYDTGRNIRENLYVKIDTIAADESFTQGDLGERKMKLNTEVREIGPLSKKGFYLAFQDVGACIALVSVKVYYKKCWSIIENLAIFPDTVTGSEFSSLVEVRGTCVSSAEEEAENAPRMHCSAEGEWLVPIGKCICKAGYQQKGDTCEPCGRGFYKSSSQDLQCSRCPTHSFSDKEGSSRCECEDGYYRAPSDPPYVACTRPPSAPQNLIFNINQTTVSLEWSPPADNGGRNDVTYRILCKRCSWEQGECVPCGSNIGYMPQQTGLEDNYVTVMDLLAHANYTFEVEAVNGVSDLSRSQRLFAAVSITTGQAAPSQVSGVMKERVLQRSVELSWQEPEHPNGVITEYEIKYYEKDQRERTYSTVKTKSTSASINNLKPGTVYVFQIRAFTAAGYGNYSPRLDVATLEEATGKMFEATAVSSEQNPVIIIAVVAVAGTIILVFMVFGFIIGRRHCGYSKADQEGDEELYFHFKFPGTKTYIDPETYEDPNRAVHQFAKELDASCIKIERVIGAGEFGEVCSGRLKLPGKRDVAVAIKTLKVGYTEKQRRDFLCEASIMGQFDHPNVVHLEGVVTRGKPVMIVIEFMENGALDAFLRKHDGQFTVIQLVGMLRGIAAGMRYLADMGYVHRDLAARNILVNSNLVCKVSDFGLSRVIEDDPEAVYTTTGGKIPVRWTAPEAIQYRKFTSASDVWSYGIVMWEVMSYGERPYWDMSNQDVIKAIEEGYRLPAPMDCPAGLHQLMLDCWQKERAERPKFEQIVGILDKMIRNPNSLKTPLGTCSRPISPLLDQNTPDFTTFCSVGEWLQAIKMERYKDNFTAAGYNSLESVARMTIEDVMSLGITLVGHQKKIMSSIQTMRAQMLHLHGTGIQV
# [3] = target: Proto-oncogene tyrosine-protein kinase Src (Homo sapiens) (UniProt P12931); assay: Inhibition of SRC (unknown origin) transfected in mouse Ba/F3 cells at 1 uM after 24 hrs; assay type: cell-based; conditions: BaF3
# Proto-oncogene tyrosine-protein kinase Src (Homo sapiens), sequence (P12931 2-536 limits assumed): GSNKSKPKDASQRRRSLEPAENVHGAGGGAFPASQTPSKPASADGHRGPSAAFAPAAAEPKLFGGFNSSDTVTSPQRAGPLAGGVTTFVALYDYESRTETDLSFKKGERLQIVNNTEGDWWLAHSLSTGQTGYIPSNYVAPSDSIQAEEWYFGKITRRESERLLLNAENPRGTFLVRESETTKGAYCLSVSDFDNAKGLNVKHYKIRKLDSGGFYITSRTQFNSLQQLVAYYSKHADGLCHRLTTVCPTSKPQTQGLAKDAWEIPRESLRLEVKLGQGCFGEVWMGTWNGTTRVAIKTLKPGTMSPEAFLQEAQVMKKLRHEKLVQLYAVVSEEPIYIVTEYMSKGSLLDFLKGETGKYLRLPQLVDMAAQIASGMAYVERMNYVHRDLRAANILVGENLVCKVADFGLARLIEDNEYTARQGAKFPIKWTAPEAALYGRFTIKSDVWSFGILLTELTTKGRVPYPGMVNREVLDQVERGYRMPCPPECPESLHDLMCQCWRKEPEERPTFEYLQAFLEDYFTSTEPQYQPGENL
# [4] = system: HEL; assay: Cytotoxicity against human HEL cells after 72 hrs by plate reader analysis; assay type: functional, cell-based
# [5] = target: Insulin-like growth factor 1 receptor (Homo sapiens) (UniProt P08069); assay: Inhibition of IGF1R (unknown origin) transfected in mouse Ba/F3 cells at 1 uM after 24 hrs; assay type: cell-based; conditions: BaF3; method in brief: as §1
# Insulin-like growth factor 1 receptor (Homo sapiens), sequence (P08069 31-736 limits assumed): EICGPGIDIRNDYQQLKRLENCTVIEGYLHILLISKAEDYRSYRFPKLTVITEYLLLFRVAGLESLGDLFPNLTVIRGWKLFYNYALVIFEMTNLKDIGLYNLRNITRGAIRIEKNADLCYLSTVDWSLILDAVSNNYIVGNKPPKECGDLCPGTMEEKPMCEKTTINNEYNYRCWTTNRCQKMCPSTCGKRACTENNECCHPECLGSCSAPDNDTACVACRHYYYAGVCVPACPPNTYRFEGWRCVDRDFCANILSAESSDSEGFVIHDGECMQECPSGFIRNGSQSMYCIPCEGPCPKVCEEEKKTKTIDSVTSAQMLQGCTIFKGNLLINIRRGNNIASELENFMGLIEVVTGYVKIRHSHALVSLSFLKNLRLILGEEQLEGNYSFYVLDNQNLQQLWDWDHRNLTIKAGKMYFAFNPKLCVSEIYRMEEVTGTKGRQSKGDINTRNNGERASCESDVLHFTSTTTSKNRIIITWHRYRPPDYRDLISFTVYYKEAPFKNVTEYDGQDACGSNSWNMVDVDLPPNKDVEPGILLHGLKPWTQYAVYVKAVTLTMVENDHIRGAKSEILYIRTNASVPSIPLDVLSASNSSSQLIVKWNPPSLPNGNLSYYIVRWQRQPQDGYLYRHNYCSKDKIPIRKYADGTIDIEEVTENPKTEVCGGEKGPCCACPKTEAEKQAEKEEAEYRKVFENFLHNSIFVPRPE
# Insulin-like growth factor 1 receptor (Homo sapiens), sequence (P08069 741-1367 limits assumed): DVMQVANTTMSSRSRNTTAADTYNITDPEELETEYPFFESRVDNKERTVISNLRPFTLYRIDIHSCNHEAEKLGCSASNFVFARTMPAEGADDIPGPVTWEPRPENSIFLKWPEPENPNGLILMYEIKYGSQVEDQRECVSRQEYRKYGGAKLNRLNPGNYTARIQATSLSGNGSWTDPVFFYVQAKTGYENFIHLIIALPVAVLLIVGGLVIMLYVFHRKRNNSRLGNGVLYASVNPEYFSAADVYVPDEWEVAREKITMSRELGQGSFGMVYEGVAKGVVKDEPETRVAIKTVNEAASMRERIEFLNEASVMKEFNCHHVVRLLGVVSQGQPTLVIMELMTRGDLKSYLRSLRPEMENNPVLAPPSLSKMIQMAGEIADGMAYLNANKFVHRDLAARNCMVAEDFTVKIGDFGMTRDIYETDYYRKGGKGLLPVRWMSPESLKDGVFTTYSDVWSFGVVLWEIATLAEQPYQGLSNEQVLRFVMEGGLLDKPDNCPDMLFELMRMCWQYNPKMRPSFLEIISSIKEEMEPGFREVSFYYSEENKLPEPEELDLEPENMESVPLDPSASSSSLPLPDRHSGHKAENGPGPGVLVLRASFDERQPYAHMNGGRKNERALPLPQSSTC
# [6] = target: T1, Tyrosine-protein kinase receptor TYRO3 (Homo sapiens) (UniProt Q06418); assay: Inhibition of TYRO3 (unknown origin) transfected in mouse Ba/F3 cells at 1 uM after 24 hrs; assay type: cell-based; conditions: BaF3
# T1 sequence (whole entry): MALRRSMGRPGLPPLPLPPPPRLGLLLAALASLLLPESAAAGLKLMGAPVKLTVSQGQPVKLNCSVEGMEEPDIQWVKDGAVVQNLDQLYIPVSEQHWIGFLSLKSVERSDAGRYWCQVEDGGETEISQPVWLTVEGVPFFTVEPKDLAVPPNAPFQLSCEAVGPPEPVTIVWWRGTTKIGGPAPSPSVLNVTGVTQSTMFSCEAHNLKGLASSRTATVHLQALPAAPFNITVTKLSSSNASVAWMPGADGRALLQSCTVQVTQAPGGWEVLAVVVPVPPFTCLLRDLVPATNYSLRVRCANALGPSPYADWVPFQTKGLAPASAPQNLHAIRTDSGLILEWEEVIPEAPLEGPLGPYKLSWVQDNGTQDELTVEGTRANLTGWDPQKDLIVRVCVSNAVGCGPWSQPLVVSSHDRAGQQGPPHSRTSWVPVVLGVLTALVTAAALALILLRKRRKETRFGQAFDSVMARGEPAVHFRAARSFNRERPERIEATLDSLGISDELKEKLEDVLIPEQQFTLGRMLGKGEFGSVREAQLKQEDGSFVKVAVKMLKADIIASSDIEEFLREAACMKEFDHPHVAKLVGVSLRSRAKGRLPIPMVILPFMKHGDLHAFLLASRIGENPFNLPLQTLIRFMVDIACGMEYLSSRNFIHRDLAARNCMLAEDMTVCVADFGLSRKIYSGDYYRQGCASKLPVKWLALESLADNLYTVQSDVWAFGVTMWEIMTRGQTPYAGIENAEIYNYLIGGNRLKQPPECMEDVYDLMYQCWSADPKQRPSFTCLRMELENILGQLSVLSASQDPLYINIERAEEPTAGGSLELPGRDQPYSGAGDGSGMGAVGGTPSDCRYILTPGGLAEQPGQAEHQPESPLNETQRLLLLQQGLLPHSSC
# [7] = target: NT-3 growth factor receptor (Homo sapiens) (UniProt Q16288); assay: Inhibition of NTRK3 (unknown origin) transfected in mouse Ba/F3 cells at 1 uM after 24 hrs; assay type: cell-based; conditions: BaF3
# NT-3 growth factor receptor (Homo sapiens), sequence (Q16288 32-839 limits assumed): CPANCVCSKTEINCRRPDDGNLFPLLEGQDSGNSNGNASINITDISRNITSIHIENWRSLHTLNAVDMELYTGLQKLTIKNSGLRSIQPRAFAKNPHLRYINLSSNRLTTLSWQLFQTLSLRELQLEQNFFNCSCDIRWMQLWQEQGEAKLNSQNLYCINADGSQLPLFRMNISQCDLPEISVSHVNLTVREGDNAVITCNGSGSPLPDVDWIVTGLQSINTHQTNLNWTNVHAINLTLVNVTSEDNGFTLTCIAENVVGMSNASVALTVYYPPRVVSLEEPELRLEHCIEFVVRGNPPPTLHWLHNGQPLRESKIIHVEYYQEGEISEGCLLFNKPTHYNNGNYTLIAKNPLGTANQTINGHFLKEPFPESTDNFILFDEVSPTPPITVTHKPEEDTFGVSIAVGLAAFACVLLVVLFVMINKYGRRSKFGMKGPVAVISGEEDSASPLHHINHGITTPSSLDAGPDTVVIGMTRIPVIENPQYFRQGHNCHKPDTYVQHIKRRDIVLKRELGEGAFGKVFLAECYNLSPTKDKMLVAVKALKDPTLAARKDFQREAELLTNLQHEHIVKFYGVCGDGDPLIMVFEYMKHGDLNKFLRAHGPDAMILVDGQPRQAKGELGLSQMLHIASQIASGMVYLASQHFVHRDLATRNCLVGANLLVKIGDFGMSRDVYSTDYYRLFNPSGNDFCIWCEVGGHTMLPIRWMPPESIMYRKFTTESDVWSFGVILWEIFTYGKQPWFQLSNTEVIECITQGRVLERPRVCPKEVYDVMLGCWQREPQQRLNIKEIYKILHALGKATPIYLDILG
# [8] = system: MOLM-13; assay: Cytotoxicity against human MOLM13 cells after 72 hrs by plate reader analysis; assay type: functional, cell-based; conditions: MOLM-13, 72 h
# [9] = target: Tyrosine-protein kinase Fyn (Homo sapiens) (UniProt P06241); assay: Inhibition of FYN (unknown origin) transfected in mouse Ba/F3 cells at 1 uM after 24 hrs; assay type: cell-based; conditions: BaF3; method in brief: as §1
# Tyrosine-protein kinase Fyn (Homo sapiens), sequence (P06241 2-537 limits assumed): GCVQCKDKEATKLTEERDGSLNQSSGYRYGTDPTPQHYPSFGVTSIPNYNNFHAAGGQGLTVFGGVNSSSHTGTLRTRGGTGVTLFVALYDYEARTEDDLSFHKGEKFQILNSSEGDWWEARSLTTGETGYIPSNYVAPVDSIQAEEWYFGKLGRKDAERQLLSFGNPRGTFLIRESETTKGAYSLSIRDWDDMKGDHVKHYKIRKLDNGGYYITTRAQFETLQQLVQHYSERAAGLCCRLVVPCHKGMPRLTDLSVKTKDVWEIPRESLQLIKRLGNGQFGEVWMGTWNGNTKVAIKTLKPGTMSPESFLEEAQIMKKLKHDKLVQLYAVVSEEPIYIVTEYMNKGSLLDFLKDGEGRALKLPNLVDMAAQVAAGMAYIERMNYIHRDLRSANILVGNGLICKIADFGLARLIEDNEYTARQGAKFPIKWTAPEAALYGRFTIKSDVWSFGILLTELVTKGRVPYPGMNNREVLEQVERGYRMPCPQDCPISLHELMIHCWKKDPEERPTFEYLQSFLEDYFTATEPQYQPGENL
# [10] = target: Fibroblast growth factor receptor 3 (Homo sapiens) (UniProt P22607); assay: Inhibition of FGFR3 (unknown origin) transfected in mouse Ba/F3 cells at 1 uM after 24 hrs; assay type: cell-based; conditions: BaF3; method in brief: as §1
# Fibroblast growth factor receptor 3 (Homo sapiens), sequence (P22607 23-806 limits assumed): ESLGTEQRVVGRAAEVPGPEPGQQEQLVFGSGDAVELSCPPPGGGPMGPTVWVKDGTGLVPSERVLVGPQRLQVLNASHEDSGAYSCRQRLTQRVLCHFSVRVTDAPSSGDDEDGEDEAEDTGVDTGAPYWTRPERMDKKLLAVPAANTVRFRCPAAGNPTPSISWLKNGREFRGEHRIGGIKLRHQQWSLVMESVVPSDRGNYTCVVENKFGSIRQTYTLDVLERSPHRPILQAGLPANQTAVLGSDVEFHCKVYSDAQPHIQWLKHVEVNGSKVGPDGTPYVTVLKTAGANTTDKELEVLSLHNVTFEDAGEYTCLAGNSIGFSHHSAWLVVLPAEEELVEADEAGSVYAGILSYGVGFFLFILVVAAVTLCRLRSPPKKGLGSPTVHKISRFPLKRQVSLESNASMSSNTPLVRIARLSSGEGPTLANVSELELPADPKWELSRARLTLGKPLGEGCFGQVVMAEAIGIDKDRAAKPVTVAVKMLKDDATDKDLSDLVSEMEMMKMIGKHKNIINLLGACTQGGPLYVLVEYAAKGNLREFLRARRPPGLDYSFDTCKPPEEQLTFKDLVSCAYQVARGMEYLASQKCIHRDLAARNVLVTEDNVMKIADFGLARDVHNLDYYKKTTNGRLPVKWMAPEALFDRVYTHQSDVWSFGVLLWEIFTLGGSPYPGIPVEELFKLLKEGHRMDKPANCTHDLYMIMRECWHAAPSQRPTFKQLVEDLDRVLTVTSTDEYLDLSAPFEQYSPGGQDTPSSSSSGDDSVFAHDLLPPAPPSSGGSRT
# [11] = target: T2, Tyrosine-protein kinase Mer (Homo sapiens) (UniProt Q12866); assay: Inhibition of MERTK (unknown origin) transfected in mouse Ba/F3 cells at 1 uM after 24 hrs; assay type: cell-based; conditions: BaF3
# T2 sequence (whole entry): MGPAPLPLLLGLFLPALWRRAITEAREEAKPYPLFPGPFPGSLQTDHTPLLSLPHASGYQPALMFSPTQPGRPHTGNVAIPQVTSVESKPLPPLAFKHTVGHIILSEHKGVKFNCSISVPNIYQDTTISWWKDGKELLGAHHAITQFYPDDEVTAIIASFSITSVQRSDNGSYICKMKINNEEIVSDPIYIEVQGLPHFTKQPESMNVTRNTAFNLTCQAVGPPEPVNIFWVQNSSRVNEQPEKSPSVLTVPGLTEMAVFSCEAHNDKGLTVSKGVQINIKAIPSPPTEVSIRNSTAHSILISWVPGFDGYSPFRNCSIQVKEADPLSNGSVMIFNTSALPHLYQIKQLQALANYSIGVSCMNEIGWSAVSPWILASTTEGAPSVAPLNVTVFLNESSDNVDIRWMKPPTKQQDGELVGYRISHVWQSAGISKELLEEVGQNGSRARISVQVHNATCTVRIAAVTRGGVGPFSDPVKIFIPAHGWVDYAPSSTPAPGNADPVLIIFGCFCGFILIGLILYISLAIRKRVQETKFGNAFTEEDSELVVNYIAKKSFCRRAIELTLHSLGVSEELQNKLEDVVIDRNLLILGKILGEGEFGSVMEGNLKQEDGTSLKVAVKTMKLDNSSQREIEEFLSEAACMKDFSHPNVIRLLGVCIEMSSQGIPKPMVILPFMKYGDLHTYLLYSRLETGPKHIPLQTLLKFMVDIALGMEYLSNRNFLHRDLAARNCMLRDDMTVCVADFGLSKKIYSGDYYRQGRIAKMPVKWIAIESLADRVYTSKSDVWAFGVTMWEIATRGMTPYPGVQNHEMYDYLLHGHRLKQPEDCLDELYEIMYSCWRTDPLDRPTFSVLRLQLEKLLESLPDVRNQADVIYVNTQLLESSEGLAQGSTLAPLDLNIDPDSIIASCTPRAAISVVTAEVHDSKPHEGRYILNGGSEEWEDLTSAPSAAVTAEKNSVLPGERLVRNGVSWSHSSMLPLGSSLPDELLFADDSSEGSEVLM
# [12] = system: BaF3; assay: Cytotoxicity against mouse BA/F3 cells transfected with FLT3-ITD at 1 uM after 24 hrs by plate reader analysis; assay type: functional, cell-based
# [13] = system: KG-1; assay: Cytotoxicity against human KG1 cells after 72 hrs by plate reader analysis; assay type: functional, cell-based; conditions: KG-1, 72 h
inhibition [1],inhibition [2],inhibition [3],inhibition [5],inhibition [6],inhibition [7],inhibition [9],inhibition [10],inhibition [11],Compound,EC50 [4] [µM],EC50 [8] [µM],Activity [12],EC50 [13] [µM]
inactive,inactive,inactive,inactive,inactive,inactive,inactive,inactive,inactive,Cc1cccc(C(=O)Nc2cc(-c3ccc(F)cc3)n[nH]2)c1,62,0.63,Active,29
inactive,inactive,inactive,inactive,inactive,inactive,inactive,inactive,inactive,Cc1ccc(-c2cc(NC(=O)c3ccc(F)cc3)[nH]n2)cc1,1000,0.612,Active,28
inactive,inactive,inactive,inactive,inactive,inactive,inactive,inactive,inactive,COc1ccc(C(=O)Nc2cc(-c3ccccc3)[nH]n2)cc1,47,0.292,Active,15
,,,,,,,,,Fc1ccc(-c2n[nH]cc2-c2ccncc2)cc1Cl,1000,0.258,Active,24
,,,,,,,,,Cc1ccc(-n2cnc3cc(Nc4nnc(C)c5ccccc45)ccc32)cc1,14,0.332,Active,20

# Source: ChEMBL document CHEMBL2390926, “Identification of novel FLT3 kinase inhibitors” (Eur J Med Chem, 2013)
